ChEMBL document CHEMBL1154447, “Synthesis, antimicrobial activity, pharmacophore analysis of some new 2-(substitutedphenyl/benzyl)-5-[(2-benzofuryl)carboxamido]benzoxazoles” (2008)
Converted amounts (≈) assume the structure as drawn.

Tests used:
Assay type in all cases: functional
Escherichia coli [1] = test: Antibacterial activity against Escherichia coli ATCC 25922 after 24 hrs by twofold serial dilution technique; conditions: ATCC 25922, 24 h
Method in brief: (§1)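 Broth microdilution in Mueller-Hinton broth. Isolates were subcultured overnight on MHA at 37 °C and passaged at least twice. McFarland 0.5 cultures […] were diluted to 10⁵ cfu/ml, giving 10⁴ cfu/ml per well, over two-fold compound dilutions. Plates were incubated at 37 °C in a humid chamber for 24 h. MIC was the lowest concentration completely inhibiting macroscopic growth. Triplicate per run.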

Staphylococcus aureus [2] = test: Antibacterial activity against Staphylococcus aureus ATCC 25923 after 24 hrs by twofold serial dilution technique; conditions: ATCC 25923, 24 h; method in brief: as §1
Pichia kudriavzevii = test: Antifungal activity against Candida krusei ATCC 6258 after 48 hrs by twofold serial dilution technique; conditions: ATCC 6258, 48 h
Method in brief: (§2)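 Yeasts were subcultured on SDA at 35 °C for 24-48 h and passaged twice. Broth microdilution followed CLSI M27-A in RPMI-1640 with L-glutamine, MOPS-buffered to pH 7. Inoculum was McFarland 0.5 (10⁶ cfu/ml) diluted to 10⁴ cfu/ml, giving 10³ cfu/ml per well. Incubated at 35 °C in a humid chamber and read at 48 h as the lowest concentration with no macroscopic growth. Triplicate per run.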

Pseudomonas aeruginosa [3] = test: Antibacterial activity against gentamicin-resistant Pseudomonas aeruginosa isolate after 24 hrs by twofold serial dilution technique
Method in brief: (§3)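 Broth microdilution in Mueller-Hinton broth. Strains were subcultured overnight on MHA at 37 °C and passaged at least twice. McFarland 0.5 cultures […] were diluted to 10⁵ cfu/ml, giving 10⁴ cfu/ml per well, against two-fold dilutions from 1000 to 0.06. Solvent and medium controls were included. Plates were held at 37 °C in a humid chamber for 24 h, in triplicate. MIC is the lowest concentration with no macroscopic growth.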

Escherichia coli [4] = test: Antibacterial activity against Escherichia coli isolate containing extended spectrum beta lactamase after 24 hrs by twofold serial dilution technique; method in brief: as §1
Candida albicans [5] = test: Antifungal activity against Candida albicans ATCC 10231 after 48 hrs by twofold serial dilution technique; conditions: ATCC 10231, 48 h; method in brief: as §2
Bacillus subtilis [6] = test: Antibacterial activity against Bacillus subtilis ATCC 6633 after 24 hrs by twofold serial dilution technique; conditions: ATCC 6633, 24 h; method in brief: as §3
Klebsiella pneumoniae [7] = test: Antibacterial activity against Klebsiella pneumoniae isolate containing extended spectrum beta lactamase after 24 hrs by twofold serial dilution technique; method in brief: as §1
Staphylococcus aureus [8] = test: Antibacterial activity against methicillin-resistant Staphylococcus aureus isolate after 24 hrs by twofold serial dilution technique; method in brief: as §3
Candida albicans [9] = test: Antifungal activity against biofilm-positive Candida albicans isolate after 48 hrs by twofold serial dilution technique; method in brief: as §2
Klebsiella pneumoniae [10] = test: Antibacterial activity against Klebsiella pneumoniae RSHM 574 after 24 hrs by twofold serial dilution technique; method in brief: as §1
Bacillus subtilis [11] = test: Antibacterial activity against ceftriaxone-resistant Bacillus subtilis isolate after 24 hrs by twofold serial dilution technique; method in brief: as §3
Pseudomonas aeruginosa [12] = test: Antibacterial activity against Pseudomonas aeruginosa […] after 24 hrs by twofold serial dilution technique; method in brief: as §1

Structure (SMILES): O=C(Nc1ccc2oc(-c3ccccc3Br)nc2c1)c1cc2ccccc2o1
- MIC (Escherichia coli [1]): 62.5 µg/mL (≈ 144 µM)
- MIC (Staphylococcus aureus [2]): 125 µg/mL (≈ 289 µM)
- MIC (Pichia kudriavzevii): 250 µg/mL (≈ 577 µM)
- MIC (Pseudomonas aeruginosa [3]): 62.5 µg/mL (≈ 144 µM)
- MIC (Escherichia coli [4]): 125 µg/mL (≈ 289 µM)
- MIC (Candida albicans [5]): 62.5 µg/mL (≈ 144 µM)
- MIC (Bacillus subtilis [6]): 500 µg/mL (≈ 1150 µM)
- MIC (Klebsiella pneumoniae [7]): 125 µg/mL (≈ 289 µM)
- MIC (Staphylococcus aureus [8]): 31.2 µg/mL (≈ 72.1 µM)
- MIC (Candida albicans [9]): 62.5 µg/mL (≈ 144 µM)
- MIC (Klebsiella pneumoniae [10]): 62.5 µg/mL (≈ 144 µM)
- MIC (Bacillus subtilis [11]): 125 µg/mL (≈ 289 µM)
- MIC (Pseudomonas aeruginosa [12]): 62.5 µg/mL (≈ 144 µM)

Structure (SMILES): CC1COc2c(N3CCN(C)CC3)c(F)cc3c(=O)c(C(=O)O)cn1c23 (configuration not stated) [OFLOXACIN]
- MIC (Staphylococcus aureus [2]): 0.12 µg/mL (≈ 0.332 µM)
- MIC (Pseudomonas aeruginosa [3]): 62.5 µg/mL (≈ 173 µM)
- MIC (Escherichia coli [4]): 7.8 µg/mL (≈ 21.6 µM)
- MIC (Bacillus subtilis [6]): 0.12 µg/mL (≈ 0.332 µM)
- MIC (Klebsiella pneumoniae [7]): 3.9 µg/mL (≈ 10.8 µM)
- MIC (Staphylococcus aureus [8]): 1.9 µg/mL (≈ 5.26 µM)
- MIC (Klebsiella pneumoniae [10]): 0.12 µg/mL (≈ 0.332 µM)
- MIC (Bacillus subtilis [11]): 3.9 µg/mL (≈ 10.8 µM)
- MIC (Pseudomonas aeruginosa [12]): 62.5 µg/mL (≈ 173 µM)

Structure (SMILES): CC1(C)S[C@@H]2[C@H](NC(=O)[C@H](N)c3ccccc3)C(=O)N2[C@H]1C(=O)O.O.O.O [AMPICILLIN TRIHYDRATE]
- MIC (Escherichia coli [1]): 3.9 µg/mL
- MIC (Staphylococcus aureus [2]): 0.48 µg/mL
- MIC (Pseudomonas aeruginosa [3]): > 500 µg/mL
- MIC (Escherichia coli [4]): > 15.6 µg/mL
- MIC (Bacillus subtilis [6]): 0.48 µg/mL
- MIC (Klebsiella pneumoniae [7]): 15.6 µg/mL
- MIC (Staphylococcus aureus [8]): 1.9 µg/mL
- MIC (Klebsiella pneumoniae [10]): 0.48 µg/mL
- MIC (Bacillus subtilis [11]): 0.48 µg/mL
- MIC (Pseudomonas aeruginosa [12]): > 500 µg/mL

Structure (SMILES): O=C(Nc1ccc2oc(-c3ccc(F)cc3)nc2c1)c1cc2ccccc2o1
- MIC (Escherichia coli [1]): 62.5 µg/mL (≈ 168 µM)
- MIC (Staphylococcus aureus [2]): 125 µg/mL (≈ 336 µM)
- MIC (Pichia kudriavzevii): 125 µg/mL (≈ 336 µM)
- MIC (Pseudomonas aeruginosa [3]): 62.5 µg/mL (≈ 168 µM)
- MIC (Escherichia coli [4]): 125 µg/mL (≈ 336 µM)
- MIC (Candida albicans [5]): 62.5 µg/mL (≈ 168 µM)
- MIC (Bacillus subtilis [6]): 500 µg/mL (≈ 1340 µM)
- MIC (Klebsiella pneumoniae [7]): 125 µg/mL (≈ 336 µM)
- MIC (Staphylococcus aureus [8]): 31.2 µg/mL (≈ 83.9 µM)
- MIC (Candida albicans [9]): 62.5 µg/mL (≈ 168 µM)
- MIC (Klebsiella pneumoniae [10]): 62.5 µg/mL (≈ 168 µM)
- MIC (Bacillus subtilis [11]): 125 µg/mL (≈ 336 µM)
- MIC (Pseudomonas aeruginosa [12]): 31.2 µg/mL (≈ 83.9 µM)

Structure (SMILES): O=C(Nc1ccc2oc(Cc3ccc(Br)cc3)nc2c1)c1cc2ccccc2o1
- MIC (Escherichia coli [1]): 62.5 µg/mL (≈ 140 µM)
- MIC (Staphylococcus aureus [2]): 125 µg/mL (≈ 279 µM)
- MIC (Pichia kudriavzevii): 62.5 µg/mL (≈ 140 µM)
- MIC (Pseudomonas aeruginosa [3]): 15.6 µg/mL (≈ 34.9 µM)
- MIC (Escherichia coli [4]): 125 µg/mL (≈ 279 µM)
- MIC (Candida albicans [5]): 62.5 µg/mL (≈ 140 µM)
- MIC (Bacillus subtilis [6]): 125 µg/mL (≈ 279 µM)
- MIC (Klebsiella pneumoniae [7]): 62.5 µg/mL (≈ 140 µM)
- MIC (Staphylococcus aureus [8]): 62.5 µg/mL (≈ 140 µM)
- MIC (Candida albicans [9]): 62.5 µg/mL (≈ 140 µM)
- MIC (Klebsiella pneumoniae [10]): 62.5 µg/mL (≈ 140 µM)
- MIC (Bacillus subtilis [11]): 125 µg/mL (≈ 279 µM)
- MIC (Pseudomonas aeruginosa [12]): 31.2 µg/mL (≈ 69.9 µM)

Structure (SMILES): C[C@@H]1[C@H](O)[C@@H](C)/C=C/C=C/C=C/C=C/C=C/C=C/C=C/[C@H](O[C@@H]2O[C@H](C)[C@@H](O)[C@H](N)[C@@H]2O)C[C@@H]2O[C@](O)(C[C@@H](O)C[C@@H](O)[C@H](O)CC[C@@H](O)C[C@@H](O)CC(=O)O[C@H]1C)C[C@H](O)[C@H]2C(=O)O [AMPHOTERICIN B]
- MIC (Pichia kudriavzevii): 1.9 µg/mL (≈ 2.06 µM)
- MIC (Candida albicans [5]): 0.48 µg/mL (≈ 0.519 µM)
- MIC (Candida albicans [9]): 0.24 µg/mL (≈ 0.26 µM)

Structure (SMILES): OC(Cn1cncn1)(Cn1cncn1)c1ccc(F)cc1F [FLUCONAZOLE]
- MIC (Pichia kudriavzevii): 15.6 µg/mL (≈ 51 µM)
- MIC (Candida albicans [5]): 1.9 µg/mL (≈ 6.2 µM)
- MIC (Candida albicans [9]): 0.48 µg/mL (≈ 1.57 µM)

Structure (SMILES): Cc1ccc(Cc2nc3cc(NC(=O)c4cc5ccccc5o4)ccc3o2)cc1
- MIC (Escherichia coli [1]): 62.5 µg/mL (≈ 163 µM)
- MIC (Staphylococcus aureus [2]): 125 µg/mL (≈ 327 µM)
- MIC (Pichia kudriavzevii): 250 µg/mL (≈ 654 µM)
- MIC (Pseudomonas aeruginosa [3]): 125 µg/mL (≈ 327 µM)
- MIC (Escherichia coli [4]): 125 µg/mL (≈ 327 µM)
- MIC (Candida albicans [5]): 62.5 µg/mL (≈ 163 µM)
- MIC (Bacillus subtilis [6]): 125 µg/mL (≈ 327 µM)
- MIC (Klebsiella pneumoniae [7]): 125 µg/mL (≈ 327 µM)
- MIC (Staphylococcus aureus [8]): 62.5 µg/mL (≈ 163 µM)
- MIC (Candida albicans [9]): 62.5 µg/mL (≈ 163 µM)
- MIC (Klebsiella pneumoniae [10]): 62.5 µg/mL (≈ 163 µM)
- MIC (Bacillus subtilis [11]): 125 µg/mL (≈ 327 µM)
- MIC (Pseudomonas aeruginosa [12]): 62.5 µg/mL (≈ 163 µM)
